This excerpt belongs to a sample that is enriched for hits.
Ecoli WT growth – blocks growth of wild type E. coli BW25113; E. coli BW25113 growth inhibition, OD600; actives 0.05% (n = 20,000); inhibition, % at 10 µM; in the data active means inhibition above about 40%;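 further: bacteria exposed to compound for 20 hours at 37 °C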
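Assay system: Bacterial strain in a whole-cell growth screen | Amount: Inoculum from a 1:1000 dilution of a 1.5 h subculture | Detection: Absorbance at 615 nm as a measure of bacterial growth | Timing: 20 h exposure, 37 °C | Buffer or medium: LB plus kanamycin 50 µg/mL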
An asterisk follows results filed as active.

SMILES | Ecoli WT growth
CN1CCC(OC(=O)C2c3ccccc3Oc3ccccc32)CC1 | 10.4
CN(C)[C@@H]1C(=O)C(C(N)=O)=C(O)[C@@]2(O)C(=O)C3=C(O)c4c(O)cccc4[C@@](C)(O)[C@H]3[C@H](O)[C@@H]12 | 39.9*
Cc1cccnc1NC1=NCC(C)S1 (stereo not drawn) | -14.1
NCC(CC(=O)O)c1ccc(Cl)cc1 (stereo not drawn) | -5.4
CN1CCN(C(=O)COc2ccc3ccccc3c2Br)CC1 | -7.2

Screening results: PubChem, SRMLSC
